Drawing on ChEMBL document CHEMBL1148900, “Isolation and characterization of five new tetrasaccharide glycosides from the roots of Ipomoea stans and their cytotoxic activity” (2004), this text covers EC50 and Activity for 5 compounds.

Assay type in all cases: functional
In one assay the test system is OVCAR-5. Nature of the assay: Cytotoxicity against human OVCAR5 cells after 72 hrs. To be noted: OVCAR-5, 72 h, read-out: ED50 (the source's name). An outline of the steps: (§1)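 Cells kept in RPMI with 10% FBS at 37 °C, 5% CO₂, 100% humidity. Log-phase cells were exposed in triplicate to 0.5–100 μg/mL of compound for 72 h at 37 °C. Cell concentration was measured by protein analysis. ED₅₀ (dose inhibiting 50% of control growth) was read from a semilog plot of concentration (μg/mL) against percent viable cells.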

The next assay has as its system HCT-15. In words: Cytotoxicity against human HCT15 cells after 72 hrs. To be noted: for EC50: HCT-15, 72 h, read-out: ED50 (the source's name). Put shortly: as §1
For a further assay, the system named is UISO-SQC1. In words: (§2) Cytotoxicity against human UISO-SQC1 cells after 72 hrs. Put shortly: as §1
Assay [1] is described as follows: as §2. To be noted: UISO-SQC1, 72 h, read-out: ED50 (the source's name). An outline of the steps: as §1

Values after ≈ are worked out from the molar mass of the structure shown. Active and inactive are the calls of the source. No cut-off for these calls is given here.

For `CCCCC[C@H]1CCCCCCCCCC(=O)O[C@@H]2[C@@H](O[C@@H]3O[C@H](C)[C@@H](OC(=O)C(C)C(C)O)[C@H](O)[C@H]3O)[C@H](C)O[C@@H](O[C@H]3[C@H](O[C@H]4[C@H](O1)O[C@H](C)[C@@H](O)[C@@H]4O)O[C@H](COC(=O)C(C)C(C)O)[C@@H](O)[C@@H]3O)[C@@H]2OC(=O)C(C)C` (some centres not stated) [STANSIN 1], the EC50 in the assay on OVCAR-5 was above 25 µg/mL; with HCT-15 it was above 24 µg/mL.

With `CCCCC[C@H]1CCCCCCCCCC(=O)O[C@@H]2[C@@H](O[C@@H]3O[C@H](C)[C@@H](OC(=O)C(C)C(C)O)[C@H](O)[C@H]3O)[C@H](C)O[C@@H](O[C@H]3[C@H](O[C@H]4[C@H](O1)O[C@H](C)[C@@H](O)[C@@H]4O)O[C@H](COC(=O)C(C)C(C)O)[C@@H](O)[C@@H]3O)[C@@H]2OC(=O)CC(C)C` (some centres not stated) [STANSIN 2], the EC50 in the assay on OVCAR-5 was above 25 µg/mL; in the assay on HCT-15, above 24 µg/mL.

As for `CCCCC[C@H]1CCCCCCCCCC(=O)O[C@@H]2[C@@H](O[C@@H]3O[C@H](C)[C@@H](OC(=O)C(C)C(C)O)[C@H](O)[C@H]3O)[C@H](C)O[C@@H](O[C@H]3[C@H](O[C@H]4[C@H](O1)O[C@H](C)[C@@H](O)[C@@H]4O)O[C@H](COC(=O)C(C)C(C)O)[C@@H](O)[C@@H]3O)[C@@H]2OC(=O)C(C)CC` (some centres not stated) [STANSIN 3], the EC50 is above 25 µg/mL in the assay on OVCAR-5 and above 24 µg/mL in the assay on HCT-15.

Regarding `CCCCC[C@H]1CCCCCCCCCC(=O)O[C@@H]2[C@@H](O[C@@H]3O[C@H](C)[C@@H](OC(=O)C(C)C)[C@H](O)[C@H]3O)[C@H](C)O[C@@H](O[C@H]3[C@H](O[C@H]4[C@H](O1)O[C@H](C)[C@@H](O)[C@@H]4O)O[C@H](CO)[C@@H](O)[C@@H]3O)[C@@H]2OC(=O)C(C)CC` (some centres not stated) [STANSIN 4], in the assay with OVCAR-5, the EC50 was determined as 5.5 µg/mL (≈ 5.45 µM). For the same compound, the result in the assay on HCT-15 and in the assay on UISO-SQC1 was inactive.

Take `CCCCC[C@H]1CCCCCCCCCC(=O)O[C@@H]2[C@@H](O[C@@H]3O[C@H](C)[C@@H](OC(=O)C(C)CC)[C@H](O)[C@H]3O)[C@H](C)O[C@@H](O[C@H]3[C@H](O[C@H]4[C@H](O1)O[C@H](C)[C@@H](O)[C@@H]4O)O[C@H](CO)[C@@H](O)[C@@H]3O)[C@@H]2OC(=O)C(C)CC` (some centres not stated) [STANSIN 5]: the EC50 with OVCAR-5 stood at 1.5 µg/mL (≈ 1.47 µM); in the assay with HCT-15, 24 µg/mL (≈ 23.5 µM); in assay [1], 4 µg/mL (≈ 3.91 µM).
